Shown are actives, neighbours in structure and some others; about 2.6% of the full set was active somewhere.
Tb MetRS inh: Trypanosoma brucei MetRS inhibition; purified T. brucei MetRS, ATP depletion, Kinase-Glo luminescence; inhibition, % at 11.9 µM; hit rate 0.4% among 360,000;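 active = inhibition above a per-plate cutoff of the control wells' mean inhibition plus 3 SD, cut at about 5.5% in these data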;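 note: 0% = DMSO wells median and 100% = median of wells with control inhibitor compound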
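Measured by: Kinase-Glo luciferase luminescence reporting remaining unconsumed ATP. Material: purified T. brucei MetRS enzyme. Doses: 11.9 µM compound single dose, 0.9% DMSO. Medium: HEPES buffer containing pyrophosphatase, BSA, spermine, DTT. Times: 15 min preincubation, 2 h reaction, all 25 °C. Reagent: methionine, ATP and bulk E. coli tRNA.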
ABCB6 inh MLPCN: inhibitors of human ABC transporter ABCB6; Q9NP58; K562-ABCB6 porphyrin accumulation, flow cytometry, 1 h; stronger effect = lower value; fluorescence ratio to DMSO, % at 10 µM; hit rate 0.19% among 360,000; AID 602162;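 active = fluorescence ratio to DMSO below 75%, the collection mean minus 3 SD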;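 note: signal is porphyrin accumulated inside mitochondria; 100% equals median channel fluorescence of DMSO control wells; lower ratio means ABCB6 inhibition with less porphyrin fluorescence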
Target sequence (Q9NP58 whole entry, looked up): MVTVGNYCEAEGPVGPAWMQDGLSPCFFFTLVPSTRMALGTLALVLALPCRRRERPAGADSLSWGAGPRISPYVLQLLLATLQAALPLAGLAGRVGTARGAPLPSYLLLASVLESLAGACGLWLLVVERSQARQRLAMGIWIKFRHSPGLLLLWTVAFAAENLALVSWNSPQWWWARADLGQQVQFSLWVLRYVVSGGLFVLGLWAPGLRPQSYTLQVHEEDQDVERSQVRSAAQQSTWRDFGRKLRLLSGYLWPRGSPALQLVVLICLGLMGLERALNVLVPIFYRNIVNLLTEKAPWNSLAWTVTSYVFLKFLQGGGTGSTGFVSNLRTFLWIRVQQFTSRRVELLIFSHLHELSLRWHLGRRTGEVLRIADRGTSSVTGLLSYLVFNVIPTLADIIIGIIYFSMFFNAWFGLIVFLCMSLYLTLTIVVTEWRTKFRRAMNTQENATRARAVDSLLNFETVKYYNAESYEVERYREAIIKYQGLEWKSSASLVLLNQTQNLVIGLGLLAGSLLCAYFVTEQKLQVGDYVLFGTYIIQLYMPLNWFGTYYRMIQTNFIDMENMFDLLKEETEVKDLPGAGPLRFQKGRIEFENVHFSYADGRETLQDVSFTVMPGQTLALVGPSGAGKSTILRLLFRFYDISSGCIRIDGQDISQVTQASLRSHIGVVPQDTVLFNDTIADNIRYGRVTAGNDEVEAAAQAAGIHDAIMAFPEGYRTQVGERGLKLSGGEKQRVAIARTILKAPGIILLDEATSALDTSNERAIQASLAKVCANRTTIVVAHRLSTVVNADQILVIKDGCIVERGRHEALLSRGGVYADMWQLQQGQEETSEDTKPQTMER
MC4R ag barr: human MC4R agonism via beta-arrestin; U2OS MC4R beta-arrestin complementation, luminescence; percent of melanotan II response, DMSO zero; hit rate 0.98% among 360,000; AID 540308; activation, % at 8.9 µM; P32245;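 active = activation above a per-plate cutoff, the mean activation of sample wells on that plate plus 3 SD, cut at about 8% in these data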
MC4R antag cAMP: human MC4R antagonism in cAMP assay; P32245; inhibition, % at 6.5 µM; AID 540295; hit rate 0.48% among 360,000; MC4R-expressing cells, MTII-stimulated cAMP, LANCE TR-FRET;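 active = inhibition above its plate's cutoff, the mean of tested wells on that plate plus 3 SD, cut at about 29% in these data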;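 note: 0% = Melanotan II alone and 100% = Melanotan II plus saturating MCL0020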
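Assay system: human MC4R-expressing U2OS cells; reagent: Melanotan II stimulation of cells; dosing: 6.5 µM single dose; timing: compound 30 min, challenge 1 h, detection 1 h; signal: TR-FRET cAMP assay; replicates: one well per compound, no replicates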
Granule exo inh: blocks lytic granule exocytosis; AID 651702; TALL-104 LAMP-1 surface exposure, flow cytometry; cells stimulated with thapsigargin and PMA; inhibition, % at 10 µM; hit rate 0.66% among 360,000;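 active = inhibition above about 55%, limit read from the data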
hiPSC survival: increases survival of single human iPS cells; hiPSC single-cell survival, ATPlite luminescence; 100% = ROCK inhibitor wells, 0% = DMSO; survival enhancement, % at 20 µM; hit rate 0.044% among 360,000; AID 602274; in the data active = survival enhancement above about 18%;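 note: cells exposed to compounds for 16 hours before the ATP read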
TbMetRS confirm: confirmation of Trypanosoma brucei MetRS inhibitors. T. brucei MetRS enzyme, luminescence (ATP depletion). shares compounds with Tb MetRS inh. hit rate 93% among 1,400. inhibition, % at 11.9 µM; in the data active = inhibition above about 7%
Jurkat cytotox: kills Jurkat cells in T. brucei MetRS counterscreen. shares compounds with Tb MetRS inh. Jurkat cells viability, ATP luminescence. inhibition, % at 8.3 µM. hit rate 12% among 1,400. AID 624413; in the data active = inhibition above about 15%;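 note: 0% = vehicle and 100% = reference inhibitor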
TbMetRS FP orth: orthogonal test for Trypanosoma brucei MetRS inhibitors; AID 651607; shares compounds with Tb MetRS inh; inhibition, % at 11.9 µM; hit rate 44% among 1,400; purified T. brucei MetRS, fluorescence polarization; in the data active = inhibition above about 17%;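 note: 0% = vehicle wells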
An asterisk follows results filed as active; nt = no result given.

SMILES	Tb MetRS inh	ABCB6 inh MLPCN	MC4R ag barr	MC4R antag cAMP	Granule exo inh	hiPSC survival	TbMetRS confirm	Jurkat cytotox	TbMetRS FP orth
COc1ccc(-c2ccc(-c3noc(-c4cccc(OC)c4)n3)c(OC)n2)cc1	-1	100	0	5	1	0	nt	nt	nt
Cn1c(CC(=O)Nc2ccccc2F)nnc1SCC(=O)NC1CCCCC1	79*	99	0	17	3	0	0	4	0
S=C(NCc1ccncc1)Nc1cc(Cl)cc(Cl)c1	10*	93	0	1	-1	0	23*	0	13
Cc1[nH]c2ccccc2c1/C=N/Nc1nc2ccccc2[nH]1	8.3*	98	-3	-4	72*	0	29*	9	30*
CCOc1ccc(S(=O)(=O)Nc2cc(SCC(=O)O)c(O)c3ccccc23)cc1	0	108	0	-8	0	-1	nt	nt	nt
O=C(NCc1n[nH]c(=S)n1Cc1ccccc1)c1ccc(Cl)cc1Cl	5.8*	96	0	12	0	0	13*	1	5
COc1ccccc1NS(=O)(=O)c1cccc(NC(=O)NC2CCCCC2)c1	1	95	-1	13	-5	0	nt	nt	nt
O=C(CCCC1=NS(=O)(=O)c2ccccc2N1)OCc1ccc(Cl)cc1	20*	96	-1	7	-2	1	44*	2	14
CN(CC(=O)Nc1ccc(Cl)c(C(F)(F)F)c1)C(=O)C1CCC1	0	101	-6	2	-2	0	nt	nt	nt
Cn1c(CCCOc2ccc(Cl)cc2Cl)nnc1SCC(=O)Nc1ccc(F)c(Cl)c1	0	97	7	4	15	3	nt	nt	nt
O=C(CSc1nc2ccccc2[nH]1)Nc1cccc(S(=O)(=O)N2CCOCC2)c1	40*	93	2	6	2	0	40*	6	18*
COc1ccccc1NC(=S)Nc1ccc2cn[nH]c2c1	7.8*	99	-2	3	-2	-1	2	2	1
O=C(CSc1nc2ncc(Br)cc2[nH]1)c1ccc([N+](=O)[O-])cc1	18*	98	4	2	5	1	52*	2	24*
Cc1ccc(CN(C)c2nc(-c3cccnc3)nc3ccccc23)o1	0	97	1	12	28	0	nt	nt	nt
COC(=O)c1cnc2c(c(C)nn2C)c1OC	-1	100	0	-3	-6	-1	nt	nt	nt
Cc1cc(OC(=O)c2cc(Cl)ccc2Cl)c([N+](=O)[O-])c(=O)[nH]1	0	97	-1	7	4	0	nt	nt	nt
COc1ccc(CCC(=O)NCCc2nc3ccccc3[nH]2)cc1	9.4*	100	3	-2	-2	0	16*	-4	1
O=C(NCCc1nc2ccccc2[nH]1)c1cccc(Br)c1	19*	106	-2	6	-6	3	30*	-5	12
CCCC(C)NC(=O)CSc1nnc(-c2c[nH]c3ccccc23)o1 (centres undefined)	2	96	-2	2	1	0	nt	nt	nt
O=C(CNC(=O)C1COc2ccccc2O1)N/N=C/c1ccc(O)cc1O (centres undefined)	12*	99	-3	10	0	-1	36*	52*	17*
O=C(CN1CCCc2ccccc21)Nc1cccc(S(=O)(=O)N2CCOCC2)c1	6.7*	98	-2	1	4	0	12*	4	12
CCOc1ccccc1N1CC(C(=O)Nc2cc(Cl)ccc2C)CC1=O (centres undefined)	1	98	-1	16	10	-1	nt	nt	nt
CN1CCN(CCNC(=O)Nc2ccc(Cl)cc2)CC1	-1	98	-1	8	3	0	nt	nt	nt
O=c1c(Cc2ccc(Cl)cc2Cl)c(O)ccn1Cc1ccc(Cl)cc1	5.9*	99	0	7	-2	2	16*	6	13
CC(C)Oc1ccc(C(=O)Nc2ccc(N3CCCC3)cc2)cc1	-2	113	7	-3	2	1	nt	nt	nt
SMILES	Tb MetRS inh	ABCB6 inh MLPCN	MC4R ag barr	MC4R antag cAMP	Granule exo inh	hiPSC survival	TbMetRS confirm	Jurkat cytotox	TbMetRS FP orth
COc1cccc(NC(=O)CSc2nc3ncc(Br)cc3[nH]2)c1	70*	94	-2	3	-5	1	85*	6	60*
Cc1ccccc1C(=O)N1CCN(c2ccc(NC(=O)Cc3ccccc3)cc2)CC1	-1	97	-3	-1	0	0	nt	nt	nt
C/C(CC(=O)Nc1ccc(Cl)c(C(F)(F)F)c1)=N\NC(=O)c1ccccc1O	16*	97	-1	6	2	0	93*	28*	91*
O=C(C1=C[C@@H](c2csc3ccccc23)C[C@@H](OCCCCO)O1)N1CCN(Cc2ccc3c(c2)OCO3)CC1	12*	90	-1	9	6	3	48*	1	27*
COc1cc2ccc(NC(C)=O)cc2cc1OC	0	102	-2	-3	1	1	nt	nt	nt
Cc1ccc(C)c(N(C)C(=O)c2ccc3c(=O)n4c(nc3c2)CCCCC4)c1	-1	106	1	11	-14	0	nt	nt	nt
O=C(NC(=S)Nc1ccc(N2CCCC2)cc1)c1ccc(F)cc1	0	87	1	6	0	0	nt	nt	nt
Cc1ccc2nc(Nc3nc(-c4ccccc4)cc(=O)[nH]3)nc(C)c2c1	-1	91	-1	-8	-7	-1	nt	nt	nt
O=C(CCNS(=O)(=O)c1cccc2nonc12)Nc1ccc(Cl)cc1	10*	94	0	13	0	0	21*	0	6
COc1ccc(OC)c(C(=O)NC(CC(N)=O)c2ccc(N3CCN(c4ccc(F)cc4)CC3)c([N+](=O)[O-])c2)c1 (centres undefined)	0	93	0	0	3	-2	nt	nt	nt
Cc1ccc(CSCC(=O)N(CCC(C)C)c2c(N)n(Cc3ccccc3)c(=O)[nH]c2=O)cc1	0	101	-2	15	1	0	nt	nt	nt
S=c1[nH]nc(COc2ccc(Cl)cc2)n1-c1ccccc1	0	101	-2	12	-7	0	nt	nt	nt
Clc1ccc(CNc2ncnc3[nH]ncc23)cc1Cl	7.1*	93	1	-6	-3	-1	29*	-2	17*
